Data taken from EPA's CvTdb concentration-time database.

Assays:
Rat [1] = assay: concentration in brain after dosing; conditions: 6 h; dosed: alpha-Thujone; 25 mg/kg; oral; Male; Harlan Sprague Dawley
Rat [2] = assay: concentration in brain after dosing; conditions: 0.5 h; dosed: alpha-Thujone; 25 mg/kg; oral; Female; Harlan Sprague Dawley
Rat [3] = assay: concentration in plasma after dosing; conditions: 1.5 h; dosed: alpha-Thujone; 25 mg/kg; oral; Male; Harlan Sprague Dawley
Rat [4] = assay: concentration in plasma after dosing; conditions: dosed: Pyridine, 5 mg/kg, iv, Male, F344
Rat [5] = assay: concentration in plasma after dosing; conditions: 0.25 h; dosed: Pyridine; 10 mg/kg; iv; Male; F344
Rat [6] = assay: concentration in plasma after dosing; conditions: dosed: Pyridine, 5 mg/kg, iv, Male, F344; remark: listed apart in the source
Rat [7] = assay: concentration in plasma after dosing; conditions: 20 min; dosed: Methyleugenol; 37 mg/kg; oral; Male; F344/N
Rat [8] = assay: concentration in plasma after dosing; conditions: 2 min; dosed: Methyleugenol; 37 mg/kg; oral; Female; F344/N
Rat [9] = assay: concentration in plasma after dosing; conditions: dosed: Methyleugenol, 37 mg/kg, iv, Male, F344
Rat [10] = assay: concentration in plasma after dosing; conditions: dosed: Methyleugenol, 37 mg/kg, oral, Male, F344/N
human = assay: concentration in blood after dosing; conditions: dosed: trichloroethylene, 100 ppm, inhalation, duration: 6 hr, male
Method in brief: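 A PubMed search, classifier screening and manual review identified published in vivo toxicokinetic studies, which together with two structured collections supplied concentration-versus-time and amount-versus-time points. Points were mostly digitised from plot screenshots with WebPlotDigitizer, otherwise copied from tables. Dose, route, subject details and medium were hand-curated from each paper, and sampling and analytical methods are those of the sources, often unreported.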

Rat [11] = assay: concentration in plasma after dosing; conditions: 0.25 h; dosed: Primidone; 30 mg/kg; oral; Male; F344
Rat [12] = assay: concentration in plasma after dosing; conditions: 3 h; dosed: Primidone; 30 mg/kg; oral; Male; F344
Rat [13] = assay: concentration in plasma after dosing; conditions: 1.5 h; dosed: Primidone; 30 mg/kg; oral; Male; F344
Rat [14] = assay: concentration in plasma after dosing; conditions: 9 h; dosed: Primidone; 130 mg/kg; oral; Male; F344
Rat [15] = assay: concentration in plasma after dosing; conditions: 1.5 h; dosed: Primidone; 80 mg/kg; oral; Male; F344
Mouse [16] = assay: concentration in plasma after dosing; conditions: 10 min; dosed: 2-Hydroxy-4-methoxybenzophenone; 250 mg/kg; oral; Female; B6C3F1
Mouse [17] = assay: concentration in plasma after dosing; conditions: dosed: 2-Hydroxy-4-methoxybenzophenone, 100 mg/kg, oral, Female, B6C3F1
Rat [18] = assay: concentration in plasma after dosing; conditions: dosed: 2-Hydroxy-4-methoxybenzophenone, 250 mg/kg, oral, Male, F344
Rat [19] = assay: concentration in plasma after dosing; conditions: dosed: 2-Hydroxy-4-methoxybenzophenone, 500 mg/kg, oral, Female, F344
Rat [20] = assay: concentration in plasma after dosing; conditions: dosed: 2-Hydroxy-4-methoxybenzophenone, 500 mg/kg, oral, Male, F344
Rat [21] = assay: concentration in plasma after dosing; conditions: dosed: 2-Hydroxy-4-methoxybenzophenone, 100 mg/kg, oral, Female, F344
Mouse [22] = assay: concentration in plasma after dosing; conditions: 0.25 h; dosed: 2-Hydroxy-4-methoxybenzophenone; 50 mg/kg; iv; Male; B6C3F1
Mouse [23] = assay: concentration in plasma after dosing; conditions: 3 h; dosed: 2-Hydroxy-4-methoxybenzophenone; 50 mg/kg; iv; Female; B6C3F1
Rat [24] = assay: concentration in plasma after dosing; conditions: dosed: 2-Hydroxy-4-methoxybenzophenone, 100 mg/kg, oral, Female, F344; remark: listed apart in the source
Rat [25] = assay: concentration in plasma after dosing; conditions: dosed: 2-Hydroxy-4-methoxybenzophenone, 100 mg/kg, oral, Female, F344; remark: listed apart in the source
Mouse [26] = assay: concentration in plasma after dosing; conditions: 5 min; dosed: 2,4-Dichlorophenoxyacetic acid; 2.0 mg/kg; oral; Male; B6C3F1
Rat [27] = assay: concentration in liver after dosing; conditions: 192 h; dosed: Perfluorohexane-1-sulphonic acid – potassium salt; 16 mg/kg; oral; Female; F344
Rat [28] = assay: concentration in brain after dosing; conditions: 6 h; dosed: Perfluorohexane-1-sulphonic acid – potassium salt; 16 mg/kg; oral; Female; F344
Rat [29] = assay: concentration in liver after dosing; conditions: 6 h; dosed: Perfluorohexane-1-sulphonic acid – potassium salt; 16 mg/kg; oral; Female; F344
Rat [30] = assay: concentration in liver after dosing; conditions: 528 h; dosed: Perfluorohexane-1-sulphonic acid – potassium salt; 16 mg/kg; oral; Female; F344
Rat [31] = assay: concentration in kidney after dosing; conditions: 192 h; dosed: Perfluorohexane-1-sulphonic acid – potassium salt; 16 mg/kg; oral; Female; F344
Rat [32] = assay: concentration in kidney after dosing; conditions: 1200 h; dosed: Perfluorohexane-1-sulphonic acid – potassium salt; 16 mg/kg; oral; Male; Harlan Sprague Dawley
Rat [33] = assay: concentration in kidney after dosing; conditions: 1200 h; dosed: Perfluorohexane-1-sulphonic acid – potassium salt; 16 mg/kg; oral; Male; Harlan Sprague Dawley; remark: listed apart in the source

CC(C)[C@]12CC(=O)[C@H](C)[C@H]1C2 [alpha-Thujone]
Conditions | concentration in brain [ng/g] | concentration in plasma [ng/mL]
Rat [1] | 28.2 | –
Rat [2] | 987 | –
Rat [3] | – | 186

c1ccncc1 [Pyridine]
concentration in plasma [ng/mL]
Conditions | 0.05 h | 0.5 h | 4 h | 8 h
Rat [4] | 4920 | – | 1440 | –
Rat [6] | – | 2590 | – | 881

Conditions | concentration in plasma [ng/mL]
Rat [5] | 4870

C=CCc1ccc(OC)c(OC)c1 [Methyleugenol]
Conditions | concentration in plasma [ng/mL]
Rat [7] | 246
Rat [8] | 308

concentration in plasma [ng/mL]
Conditions | 0.5 h | 3 h | 4 h | 5 min
Rat [9] | – | 226 | – | 28800
Rat [10] | 44.9 | – | 12.7 | –

OCC(Cl)(Cl)Cl [trichloroethanol]
human
Conditions | concentration in blood [ng/mL]
0 h | 4780
18 h | 1170
24 h | 3430
42 h | 2780
48 h | 6470
66 h | 5220
72 h | 10800
90 h | 7860

CCC1(c2ccccc2)C(=O)NCNC1=O [Primidone]
Conditions | concentration in plasma [ng/mL]
Rat [11] | 6800
Rat [12] | 7700
Rat [13] | 14000
Rat [14] | 10400
Rat [15] | 35000

O=C(c1ccccc1)c1ccc(O)cc1O [2,4-Dihydroxybenzophenone]
Conditions | concentration in plasma [ng/mL]
Mouse [16] | 2990
Mouse [22] | 1970
Mouse [23] | 57.7

Conditions | concentration in plasma [ng/mL]
Mouse [17], 0.25 h | 276
Mouse [17], 2 h | 92.3
Mouse [17], 2.5 min | 63.7
Mouse [17], 10 min | 130
Rat [18], 0.25 h | 33
Rat [18], 4 h | 90.4
Rat [19], 0.5 h | 669
Rat [19], 12 h | 198
Rat [20], 10 h | 107
Rat [20], 10 min | 78.6
Rat [21], 0.25 h | 123
Rat [21], 4 h | 77.4
Rat [24], 0.25 h | 165
Rat [24], 4 h | 105
Rat [25], 3 h | 59
Rat [25], 10 min | 126

O=C(O)COc1ccc(Cl)cc1Cl [2,4-Dichlorophenoxyacetic acid]
Conditions | concentration in plasma [ng/mL]
Mouse [26] | 4560

O=S(=O)([O-])C(F)(F)C(F)(F)C(F)(F)C(F)(F)C(F)(F)C(F)(F)F.[K+] [Perfluorohexane-1-sulphonic acid – potassium salt]
Conditions | concentration in brain [ng/g] | concentration in kidney [ng/g] | concentration in liver [ng/g]
Rat [27] | – | – | 40300
Rat [28] | 1520 | – | –
Rat [29] | – | – | 87400
Rat [30] | – | – | 29800
Rat [31] | – | 15300 | –
Rat [32] | – | 2640 | –
Rat [33] | – | 4040 | –
